The list is not random: actives were taken first. Their share in the collection is about 3.7%.
Kir21 block – inhibitors of mouse Kir2.1 inward-rectifier potassium channel; B-score at 10 µM; AID 1672, 2009; HEK293-Kir2.1, FluxOR thallium flux fluorescence; stronger effect = lower value; 0.85% of 310,000 active;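 active = fluorescence ratio B-score at or below minus 3 SD of library scores, with starting-brightness B-score within 2 SD, cut at about -4.2 in these data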;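 also: channel flux triggered by added potassium and thallium sulfate stimulus; B-score of peak minus minimum fluorescence over baseline after thallium stimulus; more negative B-score means stronger Kir2.1 block with less thallium influx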
Target sequence (P35561 whole entry, looked up): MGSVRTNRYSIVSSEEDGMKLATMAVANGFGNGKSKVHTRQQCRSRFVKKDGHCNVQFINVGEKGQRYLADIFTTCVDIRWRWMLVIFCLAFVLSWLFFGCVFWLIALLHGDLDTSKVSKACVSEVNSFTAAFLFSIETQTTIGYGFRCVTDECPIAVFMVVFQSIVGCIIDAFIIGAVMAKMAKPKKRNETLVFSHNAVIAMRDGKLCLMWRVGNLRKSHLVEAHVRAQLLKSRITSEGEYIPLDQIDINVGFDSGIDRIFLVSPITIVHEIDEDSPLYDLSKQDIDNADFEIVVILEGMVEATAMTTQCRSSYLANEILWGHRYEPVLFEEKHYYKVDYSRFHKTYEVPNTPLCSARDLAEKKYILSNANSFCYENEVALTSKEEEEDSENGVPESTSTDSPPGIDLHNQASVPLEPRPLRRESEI
KCNQ1 act – potentiators or activators of KCNQ1 channel, primary screen, cell-based, thallium flux, high-throughput. B-score at 10 µM. 0.35% of 310,000 active. Potassium voltage-gated channel subfamily KQT member 1 (Homo sapiens), P51787. CHO-K1 KCNQ1, thallium flux FluxOR fluorescence; stronger effect = higher value;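 active = fluorescence ratio B-score, a plate-corrected score, at least three library SD, with initial intensity B-score within 5 SD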
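System: Stable KCNQ1 CHO-K1 line | Incubation: 90 min dye loading and 20 min compound exposure, both at room temperature | Measure: Ratio B score | Medium: Assay buffer for compound exposure, DMSO matched across wells | Compound dosing: Single-concentration screen | Probe or stimulus: K+/Tl+ depolarizing stimulus | Measured by: Kinetic FluxOR fluorescence, 10 s baseline plus 110 s post-stimulus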
KCNK9 inh – KCNK9 potassium channel inhibitors, primary screen, HEK293 cells, thallium flux | FluxOR thallium flux fluorescence; stronger effect = lower value | B-score at 10 µM | 1.2% of 310,000 active | Potassium channel subfamily K member 9 (Homo sapiens), Q9NPC2;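 active = ratio B-score over 3 SD below the library mean, with starting fluorescence within 5 SD of its mean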;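 also: negative B-score means less thallium flux so channel inhibition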
Target sequence (Q9NPC2 whole entry, looked up): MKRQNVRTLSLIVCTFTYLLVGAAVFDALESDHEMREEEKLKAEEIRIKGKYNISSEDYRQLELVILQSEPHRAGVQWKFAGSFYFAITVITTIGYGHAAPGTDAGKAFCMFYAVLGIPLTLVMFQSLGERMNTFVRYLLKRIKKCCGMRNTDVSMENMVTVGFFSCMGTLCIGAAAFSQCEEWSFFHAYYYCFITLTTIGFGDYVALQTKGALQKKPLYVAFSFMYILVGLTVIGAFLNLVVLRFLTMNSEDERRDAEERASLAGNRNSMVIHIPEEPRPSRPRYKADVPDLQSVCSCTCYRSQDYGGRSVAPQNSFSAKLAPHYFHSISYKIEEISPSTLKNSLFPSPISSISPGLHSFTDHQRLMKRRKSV
KCNK3 block – human KCNK3 channel inhibitors, primary screen, CHO cells, FluxOR thallium flux, B-score. Potassium channel subfamily K member 3 (Homo sapiens), O14649. FluxOR fluorescence; stronger effect = lower value. B-score at 10 µM. 0.84% of 340,000 active;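 active = B-score under library mean minus 4 SD, starting fluorescence ratio at most library mean plus 5 SD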;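 also: more negative B-score means stronger inhibition of thallium flux through KCNK3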
hERG protect – hERG rescue from dofetilide block, primary screen, cell-based, CHO-hERG, FluxOR thallium flux, dofetilide IC70; Voltage-gated inwardly rectifying potassium channel KCNH2 (Homo sapiens), Q12809; dofetilide IC70 present; activation (rescue from dofetilide block), less the hit threshold, % at 10 µM; 0.51% of 310,000 active;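 active = activation above the mean of controls blocked by dofetilide plus 5 SD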;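 also: thallium influx through hERG after potassium depolarization seen as dye fluorescence rise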
KCNQ1 block – inhibitors of human KCNQ1 channel, primary screen, cell-based, thallium flux, high-throughput; Potassium voltage-gated channel subfamily KQT member 1 (Homo sapiens), P51787; CHO-K1 KCNQ1, FluxOR thallium flux fluorescence; stronger effect = higher value; B-score at 10 µM; 1.3% of 310,000 active; AID 2642, 2010;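 active = compounds whose thallium flux B-score, printed positive for inhibition, exceeds three library SD while starting fluorescence stays within three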;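 also: channel opened by potassium depolarization with thallium stimulus after 20 min compound exposure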
KCNQ1 inh valid – KCNQ1 potassium channel inhibitors, confirmation, cell-based, Tl flux, duplicate. shares compounds with KCNQ1 block. KCNQ1 cell line, FluxOR thallium flux fluorescence. inhibition, % at 10 µM. 93% of 1,600 active. AID 588353, 2011;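 active = primary screen active, with duplicate mean exceeding buffer control mean plus 3 SD of buffer wells, cut at about 28% in these data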;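 also: 0% = buffer control ratio and 100% = XE991 inhibitor control ratio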
CHO Tl flux – thallium flux effects in parental CHO cells, counter-screen for KCNQ1 inhibitor project, cell-based, Tl flux. 21% of 1,600 active. fluorescence ratio (Tl flux) at 10 µM. shares compounds with KCNQ1 block. AID 588366, 2011. parental CHO-K1, FluxOR thallium flux fluorescence ratio; stronger effect = lower value; zero means no signal rise above baseline;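 active = mean of duplicate thallium-flux fluorescence ratios in parental host cells more than 5 SD below the buffer control mean, cut at about 0.38 in these data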;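 also: ratio is peak minus minimum fluorescence divided by baseline fluorescence; actives read low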
KCNQ1 APC inh – KCNQ1 channel inhibitors, confirmation, orthogonal assay, cell-based, automated electrophysiology; shares compounds with KCNQ1 block; calls only at 10 µM; KCNQ1-CHO cells, automated patch clamp current; 20% of 490 active;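 active = KCNQ1 current drop exceeding 3 SD of negative control wells, seen in both duplicate runs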;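 also: steady state current during a 2 s step from -80 to +40 mV; negative values mean current inhibition and positive values mean potentiation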
KCNQ2 inh – KCNQ2 channel inhibition, selectivity assay for KCNQ1 inhibitor project, cell-based | 71% of 1,600 active | KCNQ2 cells, FluxOR thallium flux fluorescence | inhibition, % at 10 µM | AID 651746, 2012 | shares compounds with KCNQ1 block;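 active = mean percent inhibition of the KCNQ2 thallium signal more than 5 SD above the buffer-only control wells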;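 also: KCNQ2 expressed in CHO cells; 0% = buffer control wells and 100% = XE-991 inhibitor control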
KCNQ1 KCNE1 spec – KCNQ1/KCNE1 channel inhibition, selectivity assay for KCNQ1 inhibitor project, CHO-K1 cells, thallium flux, FluxOR; FluxOR thallium flux fluorescence; AID 652147, 2013; shares compounds with KCNQ1 block; inhibition, % at 10 µM; 77% of 1,600 active;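 active = mean percent inhibition of duplicate wells above the buffer-only control mean plus 3 SD of those controls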;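 also: 0% = buffer only wells and 100% = XE-991 inhibitor control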
KCNK9 block conf – KCNK9 potassium channel inhibitors, confirmation, HEK293 cells, thallium flux, duplicate; shares compounds with KCNK9 inh; FluxOR thallium flux fluorescence; inhibition, % at 10 µM; 43% of 4,900 active; AID 492992, 2010;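 active = thallium signal inhibited by more than 5 SD of the compound-free buffer control wells, on both duplicate plates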;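 also: 0% = assay buffer control wells without compound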
Kir21 sel – mouse Kir2.1 channel inhibition, confirmation, selectivity assay for KCNK9 modulator project, cell-based, HEK293, thallium flux. shares compounds with KCNK9 inh. Kir2.1 cells, FluxOR thallium flux fluorescence. inhibition, % at 10 µM. 4% of 4,900 active. AID 492993, 2010;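 active = thallium signal drop more than 5 SD beyond the mean of the no-compound control wells, seen in both duplicate plates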;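 also: signal is fluorescence rise after thallium addition divided by baseline fluorescence; plate controls were assay buffer only for no effect and full block by chlorpromazine control for full effect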
KCNK9 uninduced – thallium flux in non-induced HEK293 cells, confirmation, counter-screen for KCNK9 inhibitor project, cell-based, second counter screen, non-induced KCNK9-HEK293; shares compounds with KCNK9 inh; FluxOR thallium flux; inhibition, % at 10 µM; 40% of 4,900 active;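 active = thallium signal drop beyond 5 SD of the untreated control mean, on both duplicate plates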;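 also: plate controls were buffer only IC0 wells for no effect and SID17386958 at its maximal inhibitory level for full effect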
KCNK3 inh conf – retest of human KCNK3 channel inhibitors, confirmation, CHO cells, FluxOR thallium flux, triplicate | shares compounds with KCNK3 block | FluxOR fluorescence; 0% buffer, 100% carvedilol maximal block | ratio percent of control, % at 10 µM | 99% of 2,400 active;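 active = ratio percent of control, averaged over triplicates, above buffer control mean plus 5 SD, cut at about 64% in these data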;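 also: ratio is the fluorescence rise from min to max over baseline after thallium stimulus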
KCNK3 noninduced – thallium flux inhibition in non-induced cells, primary screen, counter-screen for KCNK3 inhibitor project, cell-based, non-induced KCNK3 line, FluxOR thallium, triplicate. shares compounds with KCNK3 block. non-induced KCNK3 parental cells; stronger effect = lower value. thallium flux ratio (lower = more inhibition) at 10 µM. 40% of 2,400 active;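 active = thallium flux ratio, averaged over three wells, more than 5 SD below the buffer control mean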;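 also: host cells are CHO cells without KCNK3 induction; ratio is peak minus trough fluorescence over baseline then normalized to buffer controls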
* marks the source's active call; other numbers are inactive results.

What do the screens show for `COc1ccc(N2C(=O)/C(=C/c3ccc(N(C)C)o3)C(=O)NC2=S)cc1`?
Kir21 block: -1.6; KCNQ1 act: inactive; KCNK9 inh: inactive; KCNK3 block: inactive; hERG protect: -19; KCNQ1 block: inactive

How did CCCCCCn1c(=O)c(C(=O)Nc2cnccn2)c(O)c2ccccc21 do in these assays?
Kir21 block: 0.74; KCNQ1 act: inactive; KCNK9 inh: inactive; KCNK3 block: inactive; hERG protect: -12; KCNQ1 block: 9*; KCNQ1 inh valid: 44*; CHO Tl flux: 0.5; KCNQ2 inh: inactive; KCNQ1 KCNE1 spec: inactive

What do the screens show for `CCCCN(Cc1ccccc1)C1CCN(CCc2ccccc2)CC1`?
Kir21 block: -0.39; KCNQ1 act: inactive; KCNK9 inh: inactive; KCNK3 block: inactive; hERG protect: -8; KCNQ1 block: inactive; KCNK9 block conf: inactive; Kir21 sel: inactive; KCNK9 uninduced: inactive

How did Cc1cccc(CN2CCN(c3ccc(Cl)cc3)CC2)c1 do in these assays?
Kir21 block: -1.9; KCNQ1 act: inactive; KCNK9 inh: inactive; KCNK3 block: inactive; hERG protect: -21; KCNQ1 block: inactive; KCNK9 block conf: inactive; Kir21 sel: inactive; KCNK9 uninduced: inactive

What do the screens show for `O=C(c1ccc2c(c1)N(Cc1ccc(F)cc1)CCS2)N1CCC2(CC1)OCCO2`?
Kir21 block: -0.43; KCNQ1 act: inactive; KCNK9 inh: inactive; KCNK3 block: inactive; hERG protect: -10; KCNQ1 block: inactive; KCNK9 block conf: inactive; Kir21 sel: inactive; KCNK9 uninduced: inactive

Results for Cc1noc(C)c1CSCC(=O)Nc1ccc(C#N)c(Cl)c1 ?
KCNK3 block: inactive

How did O=C(c1ccccc1F)c1cn(Cc2ccccc2)c2ccccc12 do in these assays?
Kir21 block: -0.35; KCNQ1 act: inactive; KCNK9 inh: -7.5*; KCNK3 block: -9.4*; hERG protect: -9; KCNQ1 block: 6*; KCNQ1 inh valid: 85*; CHO Tl flux: 0.43; KCNQ2 inh: 85%*; KCNQ1 KCNE1 spec: 130%*; KCNK3 inh conf: 113*; KCNK3 noninduced: 0.16*

Results for COc1cccc(NP(=O)(Oc2ccccc2)Oc2ccccc2)c1 ?
Kir21 block: -0.66; KCNQ1 act: inactive; KCNK9 inh: inactive; KCNK3 block: inactive; hERG protect: -17; KCNQ1 block: inactive

What do the screens show for `CN1CCCN(C(=O)COc2ccc(F)cc2Cl)CC1`?
Kir21 block: -0.08; KCNQ1 act: inactive; KCNK9 inh: inactive; KCNK3 block: inactive; hERG protect: -4; KCNQ1 block: inactive

How did Oc1ccccc1CN(CCc1ccccc1)Cc1ccccc1 do in these assays?
Kir21 block: -3.2; KCNQ1 act: inactive; KCNK9 inh: -7.9*; KCNK3 block: -8.9*; hERG protect: -9; KCNQ1 block: 9*; KCNQ1 inh valid: 108*; CHO Tl flux: 0.39; KCNQ1 APC inh: inactive; KCNQ2 inh: 97%*; KCNQ1 KCNE1 spec: 130%*; KCNK3 inh conf: 120*; KCNK3 noninduced: 0.14*

Results for O=c1c([N+](=O)[O-])cn(O)cc1[N+](=O)[O-] ?
KCNK3 block: inactive

How did CC1(C)OC(c2ccccc2)=C/C(=C/C=C2C(=O)NC(=S)NC2=O)O1 do in these assays?
Kir21 block: -3.3; KCNQ1 act: inactive; KCNK9 inh: inactive; hERG protect: -18; KCNQ1 block: 15*; KCNQ1 inh valid: 82*; CHO Tl flux: 0.34*; KCNQ2 inh: inactive; KCNQ1 KCNE1 spec: inactive

Results for COc1cccc(C(=O)C2CCCN(Cc3cccc4c3OCO4)C2)c1 (stereo not given) ?
Kir21 block: -2.9; KCNQ1 act: inactive; KCNK9 inh: inactive; KCNK3 block: inactive; hERG protect: -7; KCNQ1 block: inactive; KCNK9 block conf: inactive; Kir21 sel: inactive; KCNK9 uninduced: inactive

Source: PubChem (Johns Hopkins Ion Channel Center)
